The target of test [1] is T1, IL-1β (Homo sapiens, UniProt P01584). The experiment in a line: On-bead microplate equilibrium binding assay, IL-1β. In a few lines:
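Human IL-1β, N-terminal His-tag, expressed in E. coli BL21(DE3), purified by Ni-NTA and size exclusion. Labelled with 3 equiv ROX-NHS for 1 h at room temperature, free dye removed on G-25. Three compound-bearing PEGA beads per well, in triplicate. Two-fold dilutions from 10 μM in 5 mM phosphate buffer, overnight incubation. ROX fluorescence imaged at 2 ms exposure. Kd from one-site nonlinear fit.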

For test [2], the target named is T1, IL-1β. Description: On-bead binding assay by fluorescence microscopy. The following applies: on PEGA beads, 50 nM ROX-IL-1β. In a few lines:
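Human IL-1β came from a codon-optimised gene with an N-terminal His-tag, expressed in E. coli BL21(DE3) and purified by Ni-NTA then size exclusion in PBS. It was labelled with 3 equiv ROX-NHS for 1 h at room temperature, excess dye removed on G-25 gel filtration, and quantified by 660 nm protein assay. Acetylated beads without β-body served as negative control. ROX read at 560/14 nm excitation and 605/52 nm emission.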

In the next test the test system is IL-1α. Description: On-bead binding specificity test. More on the design: species or system human. As to conditions: 50 nM ROX-IL-1α, PEGA beads, Figure 4B.
The nature of test [3]: Unspecific interaction between capture and detection β-body. It counts as binding. In a few lines: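 Capture β-body was covalently linked to PEGA1900 beads and mixed in solution with purified ROX-labelled detection β-body, with no target protein added. For the IL-1β pair, incubation was in deionised water in glass vials for 3 h. Beads were then imaged by wide-field fluorescence microscopy for ROX at 560/14 nm excitation and 605/52 nm emission.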

For test [4], the target named is T1, IL-1β. Description: Sandwich assay for IL-1β. The test is classed as binding. As to conditions: capture 10 with detection ROX-2, 50 nM IL-1β, deionized water.
The next test deals with IL-6. Description: Sandwich assay for IL-6. The test is classed as binding, human. The following applies: capture 6 / ROX-labeled 7, with 0.05–0.1 M urea, 20 nM IL-6.
Test [5] has as its target T2, GFP (Aequorea victoria, UniProt P42212, F64L/H231L/S65T). Description: Affinity purification of GFP from cell lysate on PEGA-β-body column, SDS-PAGE. As to conditions: packed PEGA column, washed with water, eluted with PBS. The method, boiled down:
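GFP from Aequorea victoria, with an N-terminal His-tag, was expressed in E. coli BL21(DE3) from a pET plasmid. Culture was in LB with 100 μg/mL ampicillin at 37 °C to mid-exponential phase, then induced with 1 mM IPTG for 18 h at 20 °C. Cells were lysed in 50 mM Tris, 0.5 M NaCl, pH 8.0 with lysozyme and sonication, then clarified. SDS-PAGE gels were Coomassie-stained.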

Test [6] has as its target T2, GFP. Description: Binding of GFP from E. coli cell lysate to β-body beads. The following applies: beads with lysed E. coli cells expressing GFP. In a few lines:
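PEGA beads carrying the test compound incubated with lysed E. coli cells expressing GFP. Bead-bound GFP imaged by wide-field fluorescence microscopy (ex 482/18 nm, em 520/28 nm). For capture, beads washed with water, bound GFP eluted with PBS, and the eluate analysed by SDS-PAGE alongside the whole-cell lysate.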

Test [7] concerns the target T2, GFP. The experiment in a line: On-bead microplate equilibrium binding assay, GFP. The method, boiled down: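 Three equal-sized PEGA beads bearing the test compound per well, in triplicate. Purified His-tagged GFP in Milli-Q water, two-fold serial dilutions from 20 μM. Incubated overnight at room temperature to equilibrium. Per-bead fluorescence quantified by microscopy (1 ms exposure, GFP filter set). Kd from a one-site specific binding nonlinear regression fit; points average 3–6 measurements.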

For test [8], the target named is T2, GFP. Description: On-bead binding assay by fluorescence microscopy. The following applies: on PEGA beads, 50 nM GFP. In a few lines:
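Recombinant N-terminally His-tagged GFP expressed in E. coli BL21(DE3), purified by Ni-NTA then size exclusion in PBS pH 7.4. Concentration from A490 (ε 55 000 M–1 cm–1). PEGA beads bearing the test compound placed in microplate wells with 50 nM GFP. N-acetylated beads served as negative control. Bead fluorescence imaged by microscopy (ex 482/18 nm, em 520/28 nm).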

A further test relates to IL-2. Description: Sandwich assay for IL-2. The test is classed as binding, human. The following applies: for detection of IL-2 in sandwich assay: capture bead-4 plus detection ROX-5, 50 nM IL-2, deionized water; for bead fluorescence in sandwich assay before protein addition: capture bead-4 plus detection ROX-5, deionized water, no IL-2.
The target of test [9] is human recombinant IL-2 (ProSpec) (human, UniProt P60568 21-153). The experiment in a line: on-bead fluorescence microscopy.
Sequence of human recombinant IL-2 (ProSpec) (P60568 21-153): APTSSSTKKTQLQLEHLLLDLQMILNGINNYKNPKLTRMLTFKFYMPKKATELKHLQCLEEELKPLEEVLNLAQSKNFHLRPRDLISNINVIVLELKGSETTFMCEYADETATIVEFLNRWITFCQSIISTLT

Where no end group is shown, it is not given here. ROX = carboxy-X-rhodamine

As usually defined, the Kd is the equilibrium constant for the complex coming apart. The low end stands for a tighter complex, the high end for a looser complex.

TWTETYTWTEPGDTQTLTITNTG [β-body 3] returned a Kd on IL-1β [1] of 610 ± 50 nM.

For ETDTYTETYPGRTITWTITDG [β-body 2], at IL-1β [2], the “binding of ROX-labeled IL-1β to β-body beads” value is listed as “binding was observed”. The “binding of ROX-labeled IL-1α to β-body beads (specificity)” value in the test with IL-1α is recorded as “no interaction”.

For the molecule ROX-ETDTYTETYPGYTSTWTITDG [ROX-2], in [3] (ROX-labeled 2 / capture 3 (IL-1β pair)), the “unspecific binding of detection peptide to capture peptide” value is on record as “could not be prevented without affecting at the same time the binding of IL-1β”. Besides, the “detection of IL-1β in sandwich assay” value at IL-1β [4] is “enabled us to also detect IL-1β in nanomolar concentrations”.

On to ROX-TMTDTDTYPGFTDTLTHAG [ROX-7], for which the “unspecific interaction between capture and detection peptide at surface of beads” value in test [3] (capture 6 / ROX-labeled 7 (IL-6 pair), no urea) is listed as “some unspecific interaction”. Besides, the “fluorescence from beads with IL-6 added” value with IL-6 is “remained strongly fluorescent”.

Regarding TETKTVTITRPKMTWTFTHTVTG [β-body 1], on GFP [5], the “purification of GFP from cell lysate” value is listed as “a significant up-concentration of GFP was achieved with removal of the majority of other proteins in the cell lysate”. Moreover, on GFP [6], the “binding of GFP from cell lysate” value was “binding was observed” and the “transfer of fluorescence from lysate to beads” value was “quantitatively transferred from the lysate to the beads”. The molecule further showed a Kd on GFP [7] of 184 ± 28.6 nM. For the same molecule, the “binding of GFP to β-body beads” value on GFP [8] was “binding was observed”.

In the case of ROX-TRTLTYTEPGITQTKTEAG [ROX-5], in the test with IL-2, the “detection of IL-2 in sandwich assay” value is listed as “fluorescent beads were then observed exclusively after addition of 50 nM of IL-2” and the “bead fluorescence in sandwich assay before protein addition” value is “no observation of fluorescence on the beads”.

Consider NTVTNTMTRPGVTETVTQTDG [β-body 4], for which, in the test on IL-2, the “detection of IL-2 in sandwich assay” value was “fluorescent beads were then observed exclusively after addition of 50 nM of IL-2” and the “bead fluorescence in sandwich assay before protein addition” value is “no observation of fluorescence on the beads”.

B1: ROX-labeled β-body 5 (designed binder)
peptide: {ROX}-TRTLTYTEPGITQTKTEAG
B1: in test [9], the binding result is reported as “binds”.

For the origin of these results see article PMC6396188 (ACS Central Science, 2019).
